# Compounds with a hit are over-represented: about 4.9% of the library has one in this group of screens.
# NPY-Y2 antag: NPY-Y2 (human) receptor antagonism. P49146. NPY-Y2 expressing cells, antagonist mode. inhibition, % at 2.7 µM. 140,000 compounds, 0.99% hits. AID 793; in the data active means inhibition above about 17%;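 further: 0% = vehicle with agonist challenge and 100% = reference antagonist with challenge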
# Target sequence (P49146 whole entry, looked up): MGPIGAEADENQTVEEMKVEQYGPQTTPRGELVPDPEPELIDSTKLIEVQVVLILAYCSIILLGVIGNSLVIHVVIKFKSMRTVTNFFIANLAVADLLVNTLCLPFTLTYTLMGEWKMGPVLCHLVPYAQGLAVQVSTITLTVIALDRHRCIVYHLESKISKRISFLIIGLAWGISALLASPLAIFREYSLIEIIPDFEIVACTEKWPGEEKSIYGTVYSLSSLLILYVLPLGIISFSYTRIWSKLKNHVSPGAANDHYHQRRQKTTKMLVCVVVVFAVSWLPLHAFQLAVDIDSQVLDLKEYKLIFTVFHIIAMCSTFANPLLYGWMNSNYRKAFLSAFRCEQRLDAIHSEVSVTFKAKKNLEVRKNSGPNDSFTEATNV
# RAM network inh: blocks the yeast RAM network | S. cerevisiae dse1pr::URA3 reporter, 5-FOA growth OD615, 2 d; analog-sensitive cbk1-as2 kinase mutant strain | inhibition, % at 50 µM | 190,000 compounds, 1.8% hits | AID 868;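 active means inhibition above a set limit, 3 SD over mean compound inhibition, cut at about 8.4% in these data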;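 further: 0% = DMSO-only wells with no growth and 100% = 10 µM 1-NA-PP1 full growth; inhibition rescues growth on 5-FOA so higher OD means more RAM inhibition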
# WT yeast gro inh: growth inhibition of WT yeast, mitochondrial fusion screen; mitochondrial fusion phenotypic screen, WT strain; AID 1362; 190,000 compounds, 2.1% hits; inhibition, % at 10 µM; in the data active means inhibition above about 58%; tested in S. cerevisiae
# NPY-Y1 antag: antagonists of human neuropeptide Y receptor Y1. P25929. HEK293-CNG Y1 cells, membrane potential fluorescence; NPY at EC95, then isoproterenol. inhibition, % at 3.6 µM. 200,000 compounds, 1% hits. AID 1040;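 active means inhibition above the campaign mean inhibition of all tested compounds plus 3 SD, cut at about 20% in these data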;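 further: 0% = DMSO wells given NPY plus isoproterenol and 100% = isoproterenol alone without NPY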
#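 Test system – HEK293 Y1/CNG channel cell line · Also added – NPY agonist 25 nM, then isoproterenol 1 µM plus Ro 20-1724 25 µM · Compound dosing – one concentration, 3.6 µM, in 0.4% DMSO · Schedule – compound incubation 1 h at room temperature, readout 45 min post-stimulation · Technique – fluorescence, membrane potential probe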
# NPY1 pot ag: human NPY-Y1 potentiation or agonism, primary screen; NPY-Y1 expressing cells, potentiator/agonist activation; activation, % at 3.6 µM; AID 1304; P25929; 220,000 compounds, 0.37% hits; in the data active means activation above about 33%, passing the limit was not always enough;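 further: cells stimulated with NPY at EC10 then isoproterenol at EC100; 0% = low agonist plus stimulus and 100% = saturating agonist plus stimulus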
# NPY-Y2 PAM-ag: potentiates or activates human NPY-Y2 receptor | P49146 | cells expressing NPY-Y2, potentiator/agonist read-out | activation, % at 3.6 µM | 220,000 compounds, 0.45% hits | AID 1359; in the data active means activation above about 27%;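 further: cells stimulated with NPY near EC25 plus isoproterenol at EC100; 0% = vehicle plus submaximal agonist and 100% = vehicle plus saturating agonist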
# * = called active by the depositor; nt = no result given.
SMILES,NPY-Y2 antag,RAM network inh,WT yeast gro inh,NPY-Y1 antag,NPY1 pot ag,NPY-Y2 PAM-ag
C#CCSc1nc(Cc2ccc(Cl)cc2)nc2ccccc12,2,8.6*,-15,-6,-15,9
N#Cc1nc(COc2ccc(F)cc2)oc1N1CCN(Cc2ccccc2)CC1,32*,0,34,34*,-30,-17
COc1ccc(CCNC(=O)COc2ccc(S(=O)(=O)NC3CCCCC3)cc2Cl)cc1,0,10*,-17,-1,9,9
CCOc1ccc(S(=O)(=O)NC(Cc2cnc[nH]2)C(=O)O)cc1 (configuration not stated),nt,0,-2,-2,-9,-8
COc1ccc(CCN2C(=O)c3[nH]nc(-c4ccccc4O)c3C2c2ccccc2)cc1OC (configuration not stated),2,11*,-3,-3,-6,14
COC(=O)/C=c1/s/c(=C(\C#N)C(=O)NCc2ccco2)n(-c2ccc(C)cc2)c1=O,2,8.5*,-17,1,-3,3
CCCCCCCCS(=O)C1CCS(=O)(=O)C1 (configuration not stated),4,0,-10,-3,2,-6
CCNc1nc(Oc2ccc(=O)n(-c3ccccc3)n2)nc(N(C)C)n1,3,1,6,2,-13,-29
COc1ccc([N+](=O)[O-])cc1NC(=S)Nc1ccccc1,0,1,-3,-1,-4,-8
Cc1cccc(N(CC(=O)NCc2ccc3c(c2)OCO3)C(=O)CCC(=O)Nc2ccccn2)c1C,5,3,-9,3,6,-6
COc1cccc2sc(N(CCN(C)C)C(=O)/C=C/c3cccs3)nc12,nt,1,16,-7,98*,100*
CCOC(=O)CN1CC23C=CC(O2)C(C(=O)NCc2cccs2)C3C1=O (configuration not stated),3,0,2,6,-26,-14
Fc1cccc(-c2cc3nc4c(c(N5CCC6(CC5)OCCO6)n3n2)CCCC4)c1,9,-1,69*,6,-20,-4
CCOc1cc(C2C(C(=O)c3ccco3)=C(O)C(=O)N2CCc2ccccc2)ccc1O (configuration not stated),36*,8,1,39*,-31,-24
Cc1ccc(-c2nnc(SCC(=O)N3CCCC3)o2)cc1,6,1,16,7,12,0
Cc1cccc2c3nc4ccccc4nc3n(CCCN3C(=O)c4ccccc4C3=O)c12,2,0,7,2,0,-5
Cc1c(C(=O)N2CCCC2)sc(NC(=O)c2ccc(Cl)cc2)c1C#N,4,0,7,-2,-12,-6
Cc1coc(C)c1C(=O)CC1(O)C(=O)Nc2cc(Cl)cc(Cl)c21 (configuration not stated),2,1,67*,0,18,-13
COc1cc(OC)c(OC)cc1/C=C/C(=O)c1ccc(NS(=O)(=O)c2ccc(C)cc2)cc1,1,9.9*,4,1,12,23
O=C(CSc1cccc2cccnc12)OCC(=O)c1ccc(Br)cc1,3,9.6*,4,7,10,-10
COc1cccc(C2c3c(oc4ccccc4c3=O)C(=O)N2CCCN(C)C)c1OC (configuration not stated),-2,1,-8,1,10,-7
Cc1ccccc1NC(=S)N(CCN1CCCCC1)Cc1ccco1,nt,1,10,2,-2,-5
O=S1(=O)CCN(C(CO)c2ccccc2)CC1 (configuration not stated),nt,1,2,5,3,2
CCC(c1nnnn1Cc1ccc(F)cc1)N1CCN(C2CCCCC2)CC1 (configuration not stated),37*,-1,-19,39*,-14,-15
CC1CC(C)CN(C(=O)c2cc3cc(Br)cc(Br)c3o2)C1 (configuration not stated),nt,6,78*,-4,4,-21
SMILES,NPY-Y2 antag,RAM network inh,WT yeast gro inh,NPY-Y1 antag,NPY1 pot ag,NPY-Y2 PAM-ag
Cc1cccc(NC(=O)COC(=O)c2ccc3c(=O)n4c(nc3c2)CCC4)c1,3,1,5,-6,-4,-5
O=C(Nc1nc(-c2cccs2)cs1)c1ccc(Cl)s1,0,5,81*,7,12,-6
CCCCCCCCCCCCCCCC[n+]1ccc(/C=N/O)cc1,5,2,98*,-1,27,0
CSc1scc2c1-c1nc(SCC(=O)C(C)(C)C)ncc1CC2,nt,nt,nt,nt,-24,-26
Oc1ccccc1/C=N/Nc1ncc(Br)cn1,3,1,-2,2,-4,2
COc1ccc(Br)cc1CN1CCCCCCC1,21*,2,4,22*,-31,-25

# High-throughput results as filed in PubChem BioAssay.
